Measurements reported in BindingDB's records for doi:10.1021/acsmedchemlett.6b00438 (Rhône-Poulenc Rorer, 2017).

Assays:
[1] = molecular target: Phosphatidylinositol 3-kinase regulatory subunit alpha/4,5-bisphosphate 3-kinase catalytic subunit delta isoform (Homo sapiens, UniProt P27986+O00329); test: Inhibition of full length recombinant human N-terminal His6-tagged PI3K p110delta/human p85alpha expressed in baculovirus infected sf21 cells using PIP2 as substrate preincubated for 30 mins followed by substrate addition by HTRF assay
Sequence of Phosphatidylinositol 3-kinase regulatory subunit alpha/4,5-bisphosphate 3-kinase catalytic subunit delta isoform (P27986 whole entry, one chain of several, canonical isoform): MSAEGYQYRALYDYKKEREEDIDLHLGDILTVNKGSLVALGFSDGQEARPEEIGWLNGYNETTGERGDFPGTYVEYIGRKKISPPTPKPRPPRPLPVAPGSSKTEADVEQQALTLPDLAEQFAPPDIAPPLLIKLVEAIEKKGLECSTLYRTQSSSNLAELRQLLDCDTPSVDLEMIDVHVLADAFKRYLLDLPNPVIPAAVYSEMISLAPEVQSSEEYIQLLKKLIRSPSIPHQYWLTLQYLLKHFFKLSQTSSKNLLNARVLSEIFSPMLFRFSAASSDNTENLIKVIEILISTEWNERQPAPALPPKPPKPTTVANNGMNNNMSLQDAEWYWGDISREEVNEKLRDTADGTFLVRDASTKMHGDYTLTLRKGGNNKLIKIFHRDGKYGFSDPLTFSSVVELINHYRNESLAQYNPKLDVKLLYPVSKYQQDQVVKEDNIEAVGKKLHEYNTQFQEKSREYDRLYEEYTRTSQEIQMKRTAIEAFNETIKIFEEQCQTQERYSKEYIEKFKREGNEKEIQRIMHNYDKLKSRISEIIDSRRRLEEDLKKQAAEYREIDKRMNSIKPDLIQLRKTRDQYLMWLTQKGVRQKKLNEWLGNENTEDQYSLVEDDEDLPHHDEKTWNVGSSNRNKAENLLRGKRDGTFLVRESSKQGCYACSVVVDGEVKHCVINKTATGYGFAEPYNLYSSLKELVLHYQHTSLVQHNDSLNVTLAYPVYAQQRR

[2] = molecular target: T1, Phosphatidylinositol 4,5-bisphosphate 3-kinase catalytic subunit delta isoform (Homo sapiens, UniProt O00329); test: Inhibition of PI3Kdelta in human THP1 cells assessed as reduction in MCSF-stimulated akt phosphorylation at Thr308 preincubated for 30 mins followed by MCSF stimulation for 3 mins by ELISA
T1 sequence (O00329 whole entry): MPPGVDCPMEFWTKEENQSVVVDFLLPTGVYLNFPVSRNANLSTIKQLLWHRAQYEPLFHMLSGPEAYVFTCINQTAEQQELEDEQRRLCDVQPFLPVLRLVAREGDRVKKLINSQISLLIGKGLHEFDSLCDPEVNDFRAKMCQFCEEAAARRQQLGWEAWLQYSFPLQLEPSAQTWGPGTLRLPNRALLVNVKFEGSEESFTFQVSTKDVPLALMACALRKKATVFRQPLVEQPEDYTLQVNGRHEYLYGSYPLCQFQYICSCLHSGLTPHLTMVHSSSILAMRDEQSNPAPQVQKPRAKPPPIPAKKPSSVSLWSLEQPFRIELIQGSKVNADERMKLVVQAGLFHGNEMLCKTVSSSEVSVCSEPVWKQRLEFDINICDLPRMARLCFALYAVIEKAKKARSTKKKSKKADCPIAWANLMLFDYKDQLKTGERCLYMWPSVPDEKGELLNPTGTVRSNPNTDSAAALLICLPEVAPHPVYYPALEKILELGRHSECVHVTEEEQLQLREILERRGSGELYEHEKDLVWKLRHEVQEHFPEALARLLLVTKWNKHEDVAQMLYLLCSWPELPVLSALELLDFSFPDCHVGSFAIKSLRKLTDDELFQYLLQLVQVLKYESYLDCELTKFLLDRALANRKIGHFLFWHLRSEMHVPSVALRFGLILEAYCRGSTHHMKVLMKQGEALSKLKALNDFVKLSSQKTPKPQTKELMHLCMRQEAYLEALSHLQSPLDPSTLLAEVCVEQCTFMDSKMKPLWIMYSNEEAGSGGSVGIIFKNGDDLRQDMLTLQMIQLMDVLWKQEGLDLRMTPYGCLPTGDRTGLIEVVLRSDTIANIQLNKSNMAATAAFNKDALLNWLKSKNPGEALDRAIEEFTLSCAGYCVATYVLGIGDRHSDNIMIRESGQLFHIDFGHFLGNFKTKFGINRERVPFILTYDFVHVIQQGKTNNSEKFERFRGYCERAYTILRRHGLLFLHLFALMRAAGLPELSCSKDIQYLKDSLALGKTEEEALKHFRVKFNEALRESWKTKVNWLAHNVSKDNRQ
Procedure, shortened: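 THP-1 cells exposed to compound for 30 min, then stimulated with MCSF at EC80 for 3 min; lysates assayed by ELISA for pAkt (Thr308).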

IC50 [1]: 17 nM
IC50 [2]: 51 nM
Structure (SMILES): N#Cc1c(N)ncnc1NC(CC(F)(F)F)c1nn2cccc2c(=O)n1-c1ccccc1 (configuration not stated)
